Reference: ChEMBL document CHEMBL4024783, “Alkylated Piperazines and Piperazine-Azole Hybrids as Antifungal Agents” (J Med Chem, 2018)
Converted amounts (≈) assume the structure as drawn. The source made the active and inactive calls. The rule behind the calls is not given here.

Columns and labels:
[1] = tested on: Candida albicans; assay: Inhibition of 14alpha-demethylase in Candida albicans ATCC 10231 assessed as ergosterol levels at 0.975 ug/mL by GC-MS analysis; set-up: scale not given: the % may be the effect or the level left
Outline: (§1)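 C. albicans ATCC 10231 was treated with drug or DMSO (no-drug control). Sterols were extracted and analysed by GC-MS; lanosterol, eburicol, ergosterol and 14α-methyl ergosta-8,24(28)-diene-3β,6α-diol were quantified as percent of sterols.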

[2] = tested on: Candida albicans; assay: Antifungal activity against Candida albicans ATCC 10231 after 48 hrs by broth dilution method; type: functional; settings: ATCC 10231, 48 h
[3] = tested on: Candida albicans; assay: Antifungal activity against itraconazole and fluconazole resistant Candida albicans ATCC 90819 after 48 hrs by broth dilution method; type: functional; settings: Candida albicans, ATCC 90819, 48 h
Outline: (§2)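 CLSI M27-A3 broth microdilution with minor modifications. Overnight YPD culture grown at 35 °C, 200 rpm, adjusted to OD600 0.12, diluted in RPMI 1640 buffered to pH 7.0 with 0.165 M MOPS to a final 1–2 × 10^3 CFU/mL. Test compounds at 0.015–31.3 µg/mL, 48 h at 35 °C, DMSO <1.25%. […] Triplicate.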

[4] = tested on: Candida albicans; assay: Antifungal activity against itraconazole and fluconazole resistant Candida albicans ATCC MYA-1003 after 48 hrs by broth dilution method; type: functional; settings: Candida albicans, ATCC MYA-1003, 48 h; outline: as §2
[5] = tested on: Candida albicans; assay: Antifungal activity against itraconazole and fluconazole resistant Candida albicans ATCC MYA-1237 after 48 hrs by broth dilution method; type: functional; settings: Candida albicans, ATCC MYA-1237, 48 h; outline: as §2
[6] = tested on: Candida albicans; assay: Antifungal activity against Candida albicans ATCC 10231 after 48 hrs in the presence of 10% FBS by broth dilution method; type: functional; settings: ATCC 10231, 48 h
[7] = tested on: Candida parapsilosis; assay: Antifungal activity against Candida parapsilosis ATCC 22019 after 48 hrs by broth dilution method; type: functional; settings: Lodderomyces parapsilosis, ATCC 22019, 48 h
[8] = tested on: Candida albicans; assay: Antifungal activity against itraconazole and fluconazole susceptible Candida albicans ATCC MYA-2876 after 48 hrs by broth dilution method; type: functional; settings: Candida albicans, ATCC MYA-2876, 48 h
[9] = tested on: Candida albicans; assay: Inhibition of 14alpha-demethylase in Candida albicans ATCC 10231 assessed as total sterol levels at 0.975 ug/mL by GC-MS analysis; set-up: scale not given: the % may be the effect or the level left; outline: as §1
[10] = tested on: Candida albicans; assay: Inhibition of 14alpha-demethylase in Candida albicans ATCC 10231 assessed as lanosterol levels at 0.975 ug/mL by GC-MS analysis; set-up: scale not given: the % may be the effect or the level left; outline: as §1
[11] = tested on: Candida albicans; assay: Inhibition of 14alpha-demethylase in Candida albicans ATCC 10231 assessed as 14alpha-methyl ergosta-8,24(28)-dien-3beta,6alpha-diol levels at 0.975 ug/mL by GC-MS analysis; set-up: scale not given: the % may be the effect or the level left; outline: as §1
[12] = Solubility of the compound in DMSO; type: physicochemical
[13] = tested on: Candida albicans; assay: Antibiofilm activity against voriconazole resistant Candida albicans ATCC 64124 sessile cells incubated for 24 hrs by XTT reduction assay; type: functional; settings: ATCC 64124, 24 h
Outline: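 Strain B grown overnight in YPD broth at 35 °C, diluted to OD600 0.1 (~10^6 CFU/mL), then grown statically for 24 h at 37 °C to form biofilm. Washed with PBS, then drug in RPMI 1640 at 0.12–62.5 µg/mL for 24 h at 37 °C. Read-out: XTT 0.5 mg/mL with menadione 1 µM, 2 h, A490. SMIC50/SMIC80 are 50%/80% decreases versus drug-free biofilm. Duplicate.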

[14] = tested on: Candida albicans; assay: Ratio of MIC80 for voriconazole resistant Candida albicans ATCC 64124 sessile cells to MIC for voriconazole resistant Candida albicans ATCC 64124; type: functional
[15] = tested on: Aspergillus nidulans; assay: Antifungal activity against Aspergillus nidulans ATCC 38163 after 48 hrs by broth dilution method; type: functional; settings: Aspergillus nidulans, ATCC 38163, 48 h
Outline: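 A. nidulans run per CLSI M38-A2. PDA spores were filtered through glass wool and counted by hemocytometer. Test range 0.03–31.3 µg/mL in MOPS-buffered RPMI 1640 (pH 7.0), final 5 × 10^5 CFU/mL.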

[16] = tested on: Candida albicans; assay: Antifungal activity against itraconazole and fluconazole susceptible Candida albicans ATCC MYA-2310 after 48 hrs by broth dilution method; type: functional; settings: Candida albicans, ATCC MYA-2310, 48 h
[17] = tested on: Nakaseomyces glabratus; assay: Antifungal activity against Candida glabrata ATCC 2001 after 48 hrs by broth dilution method; type: functional, CBS 138; settings: Nakaseomyces glabratus, CBS 138, 48 h
[18] = tested on: Aspergillus flavus; assay: Antifungal activity against Aspergillus flavus ATCC MYA-3631 after 48 hrs by broth dilution method; type: functional; settings: ATCC MYA-3631, 48 h
[19] = tested on: Candida parapsilosis; assay: Antifungal activity against Candida parapsilosis ATCC 22019 after 48 hrs in the presence of 10% FBS by broth dilution method; type: functional; settings: Lodderomyces parapsilosis, ATCC 22019, 48 h
[20] = tested on: Candida albicans; assay: Antifungal activity against Candida albicans ATCC 64124 after 48 hrs by broth dilution method; type: functional; settings: Candida albicans, ATCC 64124, 48 h; outline: as §2
[21] = Aqueous solubility of the compound; type: physicochemical; settings: buffer
[22] = tested on: Aspergillus nidulans; assay: Antifungal activity against Aspergillus nidulans ATCC 38163 after 48 hrs in the presence of 10% FBS by broth dilution method; type: functional; settings: ATCC 38163, 48 h
[23] = tested on: Candida albicans; assay: Antifungal activity against Candida albicans ATCC 10231 at 7.8 ug/mL incubated for 1 hr by propidium iodide staining-based fluorescence microscopic method; type: functional
Outline: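 C. albicans ATCC 10231 grown overnight in YPD broth at 35 °C with shaking at 200 rpm, then transferred to RPMI 1640. Cells were exposed to drug and stained with propidium iodide, which enters only cells with compromised membranes. Uptake was judged by fluorescence microscopy against an untreated control.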

[24] = tested on: Aspergillus terreus; assay: Antifungal activity against Aspergillus terreus ATCC MYA-3633 after 48 hrs by broth dilution method; type: functional; settings: Aspergillus terreus, ATCC MYA-3633, 48 h
Outline: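 Molds tested per CLSI M38-A2. Spores were harvested from sporulating PDA cultures by filtering through glass wool and counted on a hemocytometer. Serial dilutions (0.03–31.3 µg/mL) were made in RPMI 1640 buffered to pH 7.0 with 0.165 M MOPS, final inoculum 5 × 10^5 CFU/mL.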

[25] = tested on: Pichia kudriavzevii; assay: Antifungal activity against Candida krusei ATCC 6258 after 48 hrs by broth dilution method; type: functional; settings: Pichia kudriavzevii, ATCC 6258, 48 h
Outline: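 Yeasts tested per CLSI M27-A3 with minor changes. An overnight YPD culture (35 °C, 200 rpm) was adjusted to OD600 0.12 and diluted in MOPS-buffered RPMI 1640 (pH 7.0) to a final 1–2 × 10^3 CFU/mL. Compounds 0.015–31.3 µg/mL, DMSO <1.25%.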

[26] = tested on: Candida albicans; assay: Inhibition of 14alpha-demethylase in Candida albicans ATCC 10231 assessed as eburicol levels at 0.975 ug/mL by GC-MS analysis; set-up: scale not given: the % may be the effect or the level left; outline: as §1
[27] = tested on: Candida parapsilosis; assay: Fungistatic activity against Candida parapsilosis ATCC 22019 up to 8 times MIC incubated for 24 hrs by time kill assay; type: functional
Outline: (§3)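 Overnight YPD cultures were diluted in RPMI 1640 to OD600 0.12–0.13; initial inoculum 1–4 × 10^5 CFU/mL. […] Shaken at 200 rpm, 35 °C, for 24 h, sampling at 0, 3, 6, 9, 12 and 24 h. Serial dilutions were plated on PDA and CFU counted; detection limit 100 CFU/mL; duplicate.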

[28] = tested on: Nakaseomyces glabratus; assay: Fungicidal activity against Candida glabrata ATCC 2001 at 4 times MIC incubated for 24 hrs by time kill assay; type: functional; settings: CBS 138; outline: as §3
[29] = Cytotoxicity against HEK293 cells assessed as cell survival at 7.8 ug/mL after 24 hrs by resazurin-based fluorescence assay; settings: human, read-out: Survival
Outline: (§4)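 Cells were grown in DMEM with 10% FBS and 1% Pen/Strep at 37 °C, 5% CO2. HEK-293 was seeded at 10000 cells/well; A549 and BEAS-2B at 3000 cells/well. After 16 h, cells were exposed for 24 h to final 0.13–31 µg/mL in 0.1–0.4% DMSO, then given resazurin for 6–10 h. Read at ex 560/em 590. […] Run in duplicate.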

[30] = Cytotoxicity against human BEAS2B cells assessed as cell survival at 7.8 ug/mL after 24 hrs by resazurin-based fluorescence assay; settings: BEAS-2B cells, read-out: Survival; outline: as §4
[31] = Cytotoxicity against human A549 cells assessed as cell survival at 7.8 ug/mL after 24 hrs by resazurin-based fluorescence assay; settings: read-out: Survival; outline: as §4

SMILES	MIC [2]	MIC [3]	MIC [4]	MIC [5]	MIC [6]	MIC [7]	MIC [8]	solubility [12]	MIC50 [13]	MIC80 [13]	Ratio [14]	MIC [15]	MIC [16]	MIC [17]	MIC [18]	MIC [19]	MIC [20]	solubility [21]	MIC [22]	MIC [24]	further results
CCCCCCCCCCCCN1CCN(CC(O)(Cn2cncn2)c2ccc(Cl)cc2Cl)CC1 (stereo not drawn)	3.7 µM (≈ 1.94 µg/mL)	7.4 µM (≈ 3.88 µg/mL)	3.7 µM (≈ 1.94 µg/mL)	7.4 µM (≈ 3.88 µg/mL)	1.95 µg/mL	0.46 µM (≈ 0.241 µg/mL)	7.4 µM (≈ 3.88 µg/mL)	Soluble	15.6 µg/mL (≈ 29.7 µM)	31.3 µg/mL (≈ 59.7 µM)	2 - 4	3.7 µM (≈ 1.94 µg/mL)	7.4 µM (≈ 3.88 µg/mL)	1.9 µM (≈ 0.997 µg/mL)	7.4 µM (≈ 3.88 µg/mL)	0.24 µg/mL	14.9 µM (≈ 7.82 µg/mL)	Soluble	3.9 µg/mL	3.7 µM (≈ 1.94 µg/mL)	Activity [1]: 50.6%; Activity [9]: 3.56 to 4.08%; Activity [10]: 29.5%; Activity [11]: 11.1%; Activity [23]: inactive; MIC [25]: 3.7 µM (≈ 1.94 µg/mL); Activity [26]: 1.15%
CCCCCCCCCCCCN1CCN(CC(O)(Cn2cncn2)c2ccc(F)cc2F)CC1 (stereo not drawn)	3.9 µM (≈ 1.92 µg/mL)	7.9 µM (≈ 3.88 µg/mL)	31.7 µM (≈ 15.6 µg/mL)	15.9 µM (≈ 7.82 µg/mL)	1.95 µg/mL	0.03 µM (≈ 0.0148 µg/mL)	7.9 µM (≈ 3.88 µg/mL)	Soluble	7.8 µg/mL (≈ 15.9 µM)	15.6 µg/mL (≈ 31.7 µM)	1 - 2	7.9 µM (≈ 3.88 µg/mL)	15.9 µM (≈ 7.82 µg/mL)	2 µM (≈ 0.983 µg/mL)	3.9 µM (≈ 1.92 µg/mL)	0.06 µg/mL	15.9 µM (≈ 7.82 µg/mL)	Soluble	3.9 µg/mL	7.9 µM (≈ 3.88 µg/mL)	Activity [27]: Active; Activity [28]: Active; viability at 24 h, 7.8 ug/mL [29]: < 40%; viability at 24 h, 7.8 ug/mL [30]: < 40%; MIC [25]: 0.98 µM (≈ 0.482 µg/mL); viability at 24 h, 7.8 ug/mL [31]: < 40%
